Publication PMC10884804 (Food Chemistry: X, 2024)
Ends that are not written are not given here. * marks the point of attachment. Dodecyl = CCCCCCCCCCCC*; Octyl = CCCCCCCC*

Experiments:
[1] = test system: Pseudomonas; experiment: MIC by two-fold serial dilution; assay type: cell-based; conditions: for MIC: two-fold serial dilution, at least three repeats
[2] = test system: Shewanella; experiment: MIC by two-fold serial dilution; assay type: cell-based; conditions: for MIC: two-fold serial dilution, at least three repeats
[3] = test system: Pseudomonas; experiment: Cell wall permeability; assay type: cell-based; conditions: peptide at MIC, 37℃, 4 h
Method in brief: (§1)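 Bacteria from a national culture collection were incubated with the test compound at the MIC (the control received an equal volume of sterile water) at 37°C for 4 h. Samples were centrifuged at 4°C and 5000 x g for 10 min, and alkaline phosphatase (AKP) was measured in the supernatant. Each experiment was done at least three times, reported as mean ± SD.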

[4] = test system: Shewanella; experiment: Cell wall permeability; assay type: cell-based; conditions: peptide at MIC, 37℃, 4 h
Method in brief: as §1

[5] = test system: Pseudomonas; experiment: Cell membrane permeability, PI/FDA flow cytometry; assay type: cell-based; conditions: peptide at MIC, 37℃, 1 h, sum of Q1 and Q2
[6] = test system: Shewanella; experiment: Cell membrane permeability, PI/FDA flow cytometry; assay type: cell-based; conditions: peptide at MIC, 37℃, 1 h; for bacteria distributed in Q1 and Q2 regions (disturbed membranes): Shewanella, sum of Q1 and Q2
[7] = test system: Pseudomonas; experiment: Ultrastructural observation of treated bacteria; assay type: cell-based; conditions: cells treated with peptide
[8] = Self-assembly morphology by TEM; assay type: physicochemical; conditions: aqueous solution, 1 mM
[9] = Circular dichroism secondary structure; assay type: physicochemical; conditions: aqueous solution, 190–270 nm
Method in brief: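 The test compound was dissolved in sterile PBS and in 2.5 % SDS buffer (a membrane-mimetic hydrophobic environment), then filtered through 0.22 µm. Spectra were scanned at 190-270 nm with 1 nm bandwidth and 0.5 s interval in a 0.1 cm cuvette. Ellipticity (mdeg) was converted to molar residue ellipticity using residue number, peptide concentration and path length.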

| MIC [1] | MIC [2] | Substance | cell wall permeability (AKP leakage) [3] | cell wall permeability (AKP leakage) [4] | bacteria distributed in Q1 and Q2 regions (disturbed membranes) [5] | bacteria in Q1 region (PI-positive, FDA-negative) ([6]; Shewanella (Fig. 4D), flow cytometry) | bacteria distributed in Q1 and Q2 regions (disturbed membranes) [6] | morphological changes of bacterial cells (TEM) [7] | self-assembly morphology [8] | secondary structure [9] | antibacterial activity (in words) ([1]; bacterial survival rate, S.2) | antibacterial activity (in words) ([2]; bacterial survival rate, S.2) |
| --- | --- | --- | --- | --- | --- | --- | --- | --- | --- | --- | --- | --- |
| 4 µM | 4 µM | C8-AL-16: AL-16 with alkyl chain (C8) attached to the N-terminus (Octyl-AKATKAAKALLKLWLL) | significantly enhanced | significantly enhanced | > 98% | 38.80% | > 98% | disrupted by lysis, and the contents leaked, resulting in serious damage | nanospheres in the form of micelles | β-folded structure | – | – |
| – | – | APATPAAPALLPLWLL [AP-16] | – | – | – | – | – | – | did not exhibit an evident self-assembly morphology | randomly curled structure | no significant antibacterial activity | no significant antibacterial activity |
| 4 µM | 4 µM | C12-AL-16: AL-16 with alkyl chain (C12) attached to the N-terminus (Dodecyl-AKATKAAKALLKLWLL) | – | – | > 98% | – | > 98% | bacterial contents were lost; however, the basic membrane structure was maintained | nanospheres in the form of micelles | α-helix | – | – |

| Substance | MIC [1] | MIC [2] | cell wall permeability (AKP leakage) [3] | cell wall permeability (AKP leakage) [4] | bacteria distributed in Q1 and Q2 regions (disturbed membranes) [5] | bacteria in Q1 region (PI-positive, FDA-negative) ([6]; Shewanella (Fig. 4D), flow cytometry) | bacteria distributed in Q1 and Q2 regions (disturbed membranes) [6] | morphological changes of bacterial cells (TEM) [7] | self-assembly morphology [8] | secondary structure [9] | antibacterial activity (in words) ([1]; bacterial survival rate, S.2) | antibacterial activity (in words) ([2]; bacterial survival rate, S.2) |
| --- | --- | --- | --- | --- | --- | --- | --- | --- | --- | --- | --- | --- |
| AKATKAAKALLKLWLL [AL-16] | 16 µM | 128 µM | – | – | – | – | – | – | – | – | – | – |
